CASP6 VEID inh: inhibitors of human caspase-6; P55212; purified caspase-6, Z-VEID-R110 cleavage fluorescence; inhibition, % at 12.5 µM; actives 0.53% (n = 350,000); AID 686996;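 active = mean inhibition across replicates at least about 35%, with every replicate also reaching that limit, limit read from the data; inconclusive = only one of the two criteria met; inactive = neither criterion met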;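 note: 0% = median of neutral control wells and 100% = no fluorescence left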
RAD54 branch: blocks human RAD54 Holliday junction branch migration; Q92698; FAM/BHQ fluorescence; inhibition, % at 10.4 µM; actives 0.14% (n = 360,000); AID 602329;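 active = mean normalized replicate activity at least 40 and at least half of replicates scoring 40 or more; inconclusive = only one of the two criteria met; inactive = mean below 40 and under half of replicates reaching 40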;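 note: 0% = median of neutral control wells and 100% = median of positive control wells; inhibitors cause a drop in the FAM fluorescence signal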
Target sequence (Q92698 whole entry, looked up): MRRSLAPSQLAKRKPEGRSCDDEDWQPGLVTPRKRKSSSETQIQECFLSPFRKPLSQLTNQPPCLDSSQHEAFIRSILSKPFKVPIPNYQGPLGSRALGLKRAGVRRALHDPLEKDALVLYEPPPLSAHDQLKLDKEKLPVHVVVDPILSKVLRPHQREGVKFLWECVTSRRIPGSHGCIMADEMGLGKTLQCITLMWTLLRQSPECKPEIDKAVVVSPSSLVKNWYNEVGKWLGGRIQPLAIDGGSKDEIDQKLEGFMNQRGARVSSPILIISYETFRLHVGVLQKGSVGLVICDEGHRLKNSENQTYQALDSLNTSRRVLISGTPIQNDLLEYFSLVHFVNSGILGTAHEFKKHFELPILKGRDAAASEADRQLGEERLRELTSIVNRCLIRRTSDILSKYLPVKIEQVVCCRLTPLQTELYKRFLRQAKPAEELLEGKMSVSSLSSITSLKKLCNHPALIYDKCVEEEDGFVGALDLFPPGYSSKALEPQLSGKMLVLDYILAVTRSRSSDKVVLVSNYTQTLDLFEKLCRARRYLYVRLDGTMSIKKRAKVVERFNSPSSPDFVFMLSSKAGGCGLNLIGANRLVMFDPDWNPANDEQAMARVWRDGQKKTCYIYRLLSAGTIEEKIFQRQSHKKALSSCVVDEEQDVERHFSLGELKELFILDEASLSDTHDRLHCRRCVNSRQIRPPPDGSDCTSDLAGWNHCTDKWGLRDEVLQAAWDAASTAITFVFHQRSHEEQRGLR
RAD52 anneal inh: blocks human RAD52 DNA annealing; recombinant RAD52 DNA annealing, FRET fluorescence; P43351; inhibition, % at 18.7 µM; actives 0.46% (n = 360,000);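 active = every replicate showing at least 50% inhibition; inconclusive = mean inhibition at least 50% but not in every replicate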
AF4-AF9 inh: inhibitors of human MLL-AF4/AF9 interaction. P42568. AlphaScreen, biotin-AF4 peptide binding to FLAG-AF9. inhibition, % at 10 µM. actives 0.47% (n = 350,000);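 active = every replicate reaching a set inhibition limit, whatever the replicate mean, cut at about 25% in these data; inconclusive = mean inhibition reaches that limit but some replicates miss it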;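 note: 0% = plate neutral control median and 100% = total signal loss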
S100A4 inh HTS: inhibitors of human S100A4 binding to myosin IIA peptide; AID 652163; S100A4/TAMRA-MyoIIA peptide fluorescence polarization; actives 0.14% (n = 360,000); inhibition, % at 10.7 µM;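 active = mean inhibition of at least 70% across replicates, with every replicate also reaching that level; inconclusive = mean inhibition reaches 70% but some replicates fall short; inactive = mean inhibition below 70%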
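Test system – S100A4 monomer (human) · Compound – single-point compound testing · Schedule – 5 min incubation before reading · Probe or stimulus – TAMRA-labelled myosin IIA heavy-chain peptide probe, 5 nM · Benchmarks – neutral control DMSO, positive control TFP · Medium – Calcium-containing HEPES buffer, pH 7.2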
XiGFP reactiv: activators of X-chromosome reactivation in mouse fibroblasts; XiGFP mouse fibroblasts, % GFP-positive cells imaging, 3 d; cells co-treated with 5-aza-dC sensitizer; scaled so ellipticine positive control = 100%; activation, % at 7.58 µM; actives 0.055% (n = 360,000);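 active = mean normalized replicate activation at least 10% and every replicate at or above 10%; inconclusive = only one of the two criteria met; inactive = mean below 10% and not all replicates reach 10%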;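 note: 0% = median of on-plate neutral control wells and 100% = ellipticine 6 µM median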
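Material: SV40-immortalized XiGFP fibroblast cells, line 68-5-11 | Buffer or medium: DMEM containing 5-aza-dC | Dosing: One concentration, pinned | Times: 3 d treatment, 15 min room-temperature fixation | Controls: Ellipticine 6 µM positive control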
Rad54 DNA ctr: counter-screen for Rad54 inhibitors: DNA binding compounds; AC50, µM (doses to about 35 µM), inactives show at the top dose activity change, negative = DNA binding; AID 651673; Acridine orange-DNA displacement, fluorescence polarization, 20 min; shares compounds with RAD54 branch; actives 8% (n = 460);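 active = signal drop giving an AC50 within twice the top valid tested concentration of each sample, actives reach about 35 µM in these data; inactive = activity opposite to expected, plus the rest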;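 note: polarization loss reports compound binding to salmon sperm DNA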
* hit, by the source's call; i = inactive; ? = inconclusive; / = not tested or not shown. Sampled rows, rich in hits. Any-hit rate of the full collection: about 1.3%.

SMILES | CASP6 VEID inh | RAD54 branch | RAD52 anneal inh | AF4-AF9 inh | S100A4 inh HTS | XiGFP reactiv | Rad54 DNA ctr
COC(=O)c1c(NC(=O)c2ccco2)sc2c1CCN(C(C)C)C2 | -5.9 | 61.8* | 30.5 | -0.1 | -6.3 | -0.1 | -8.7%
Cc1c(C(=O)NCCSCc2ccco2)cccc1[N+](=O)[O-] | / | -4.4 | / | / | / | -0.2 | /
Cc1cccc(NC(=O)C2CCN(S(=O)(=O)c3ccc4c(c3)NC(=O)CO4)CC2)c1C | 0.7 | -7.9 | -10.6 | -0.5 | -3.9 | 0.0 | /
OCCN1CCN(c2ncnc3c2sc2nc(N4CCOCC4)c4c(c23)CCC4)CC1 | / | 53.1* | 15.4 | -4.9 | -2.6 | / | -8.2%
Cc1ccc(S(=O)(=O)NCCCC(=O)N2CCC(C)CC2)cc1 | -1.8 | -4.4 | -16.5 | 2.3 | 3.7 | 0.1 | /
O=C(N[C@H]1CC[C@@H](CCNS(=O)(=O)Cc2ccccc2)O[C@H]1CO)c1cnccn1 | 0.7 | 4.9 | 0.4 | -18.0 | -4.3 | 0.5 | /
C[C@@H]1CN([C@@H](C)CO)C(=O)c2c(c3ccccc3n2C)-c2ccccc2CO[C@H]1CN(C)C(=O)Nc1cccc(C(F)(F)F)c1 | / | / | / | / | / | -0.9 | /
Cc1ccc(S(=O)(=O)N(C)C[C@H]2OCCCC[C@@H](C)Oc3ccc(NC(=O)CCCN(C)C)cc3C(=O)N([C@@H](C)CO)C[C@@H]2C)cc1 | -1.4 | 6.1 | 50.1* | 7.1 | 3.2 | 0.1 | /
Cc1ccc(NS(=O)(=O)c2ccc(-c3ccc(=O)[nH]n3)o2)cc1 | -4.5 | -4.2 | -1.7 | 2.3 | -7.7 | 0.1 | /
O=C(NCc1ccccc1)c1cc(-c2ccncc2)nc2ccccc12 | 1.5 | 5.3 | -8.5 | 3.7 | 11.3 | 0.0 | /
COc1cc2c3nnc(-c4ccc(F)cc4)c-3cn(Cc3ccc(F)cc3)c2cc1OC | -3.6 | -17.7 | i | -1.3 | -3.8 | 2.9 | /
C[C@@H]1CN([C@H](C)CO)C(=O)c2cc(/C=C/c3ccccc3)cnc2O[C@@H]1CN(C)C(=O)C1CC1 | -2.0 | / | 1.4 | 0.6 | 7.6 | 0.0 | /
CO[C@H]1CN(C)C(=O)c2cc(NC(=O)C3CC3)ccc2OC[C@H](C)N(CCc2ccccc2)C[C@@H]1C | / | 8.0 | / | / | / | 0.1 | /
c1ccc2c(c1)oc1c(Nc3ccc(CN4CCOCC4)cc3)ncnc12 | / | 54.1* | / | / | / | / | -23.4%
COc1cccc(-c2ccc([C@H]3[C@H]4CN(CC5CC5)CCCCN4[C@H]3CO)cc2)c1 | 0.9 | 4.6 | -21.2 | 2.9 | -0.2 | 0.0 | /
CN1CCN(c2nc(-c3ccncc3)nc3ccccc23)CC1 | / | 86.9* | / | / | / | / | -11.5%
CCOc1ccc2nc(C)cc(Nc3ccc4c(c3)OCCO4)c2c1 | / | 58.1* | / | / | / | / | -10.6%
COC(=O)C[C@@H]1CC[C@@H](NC(=O)Nc2ccc(C(F)(F)F)cc2)[C@@H](CO)O1 | 1.8 | 1.5 | -1.3 | -3.2 | 0.4 | -0.1 | /
O=C(COC(=O)/C=C/c1ccco1)Nc1ncc(Cl)cc1Cl | 43.9* | -12.8 | -43.4 | -1.7 | -6.1 | 0.0 | /
CCOC(=O)Nc1c2ccccc2nc2ccccc12 | 1.7 | 56.7* | 16.3 | 6.7 | 2.0 | 0.7 | -13.4%
Cc1ccnc(SCC(=O)Nc2sc3c(c2C#N)CCC(C(C)(C)C)C3)n1 (stereo not given) | / | ? | / | / | / | / | -11.9%
O=c1cccccc1NCc1ccccc1 | 17.2 | 1.8 | -13.3 | / | -0.9 | / | /
Cc1cc(C(=O)Nc2cccc3c2O[C@@H](CN(C)C(=O)Nc2ccc(F)cc2)[C@@H](C)CN([C@@H](C)CO)C3=O)n(C)n1 | -0.6 | -15.9 | 13.7 | -2.2 | -2.6 | 0.1 | /
COc1ccc(N(C)S(=O)(=O)c2cccc(C(=O)NCC(c3cccs3)N(C)C)c2)cc1 (stereo not given) | 40.0* | / | -13.8 | 2.8 | -1.1 | ? | /
COc1ccc2c(c1)c1ncn(CCN3CCCC3)c(=O)c1n2C | / | 59.2* | / | / | / | / | 3.3%
SMILES | CASP6 VEID inh | RAD54 branch | RAD52 anneal inh | AF4-AF9 inh | S100A4 inh HTS | XiGFP reactiv | Rad54 DNA ctr
CC(C)NC(=O)N[C@H]1CC[C@H](CC(=O)O)O[C@H]1CO | 1.4 | 0.3 | -2.7 | -0.4 | 0.4 | 0.1 | /
O=C1c2cccc3cccc(c23)C(=O)N1CC1CCN(CC(O)COc2ccc3ccccc3c2)CC1 (stereo not given) | -1.5 | 29.9 | 18.1 | 0.3 | 3.5 | 0.7 | /
c1ccc(-c2nc(NCCCn3ccnc3)c3oc4ccccc4c3n2)cc1 | -2.1 | ? | 49.6 | 21.4 | -2.8 | / | -15.2%
COc1ccc(Cn2cc3c(-c4ccc(F)cc4)nnc-3c3cc(OC)c(OC)cc32)cc1 | 1.7 | 63.9* | -242.5 | -8.7 | 4.2 | 80.5* | 0.3%
CC(C)(C)c1ccc(C(=O)N2CCNCC2)cc1 | / | 4.8 | / | / | / | / | /
COc1ccccc1Nc1c2ccccc2nc2ccccc12 | 2.2 | 58.6* | 49.3 | 23.2 | -1.9 | 0.3 | 2.9%
COc1cc(N)c2ncccc2c1SC | 5.1 | / | -16.6 | 3.6 | 9.1 | 0.0 | /
CC1CCCCN1CCNC(=O)c1cc2c(=O)n(C)c3ccccc3c2n1C (stereo not given) | -36.2 | 56.7* | -2.1 | 1.3 | -1.6 | 0.3 | -23.5%
Cc1cc(Nc2ccc3c(c2)OCCO3)c2cccc(C)c2n1 | / | 64.5* | / | / | / | 0.1 | 9.4%
CC(C)N1CCc2c(sc(NC(=O)c3ccc(C(=O)c4ccccc4)cc3)c2C(N)=O)C1 | -24.8 | 50.5* | -66.4 | 14.8 | -3.1 | 2.0 | -8.6%
O=C(NCCN1CCOCC1)c1c(O)nc2ccccn2c1=O | -7.2 | -12.1 | -5.6 | -1.2 | -5.2 | 0.0 | /
Cc1ccc(S(=O)(=O)N[C@@H]2CC[C@H](CCNC(=O)C3CCCCC3)O[C@@H]2CO)cc1 | 1.2 | 5.0 | -4.8 | -1.0 | 10.7 | -0.3 | /
COc1ccc(CCn2c(=N)c(C(=O)NCCN3CCOCC3)cc3c(=O)n4cccc(C)c4nc32)cc1OC | / | 77.3* | 37.1 | -0.9 | -0.6 | -0.1 | -4.4%
O=C(NCC1CC1)[C@H]1[C@H](CO)[C@H]2Cn3c(ccc(C4=CCCC4)c3=O)[C@@H]1N2C(=O)C1CC1 | -0.8 | 9.8 | -4.5 | -2.0 | 18.1 | 0.2 | /
COc1ccc(-c2nc3ccccc3nc2-c2ccc(OC)c(OC)c2)cc1OC | 5.1 | -1.3 | -2.1 | -3.1 | 7.8 | 0.1 | /
C[C@@H]1CN([C@H](C)CO)C(=O)c2ccccc2-c2ccccc2CO[C@@H]1CN(C)C(=O)Nc1ccc(-c2ccccc2)cc1 | -1.8 | / | 3.0 | 4.0 | 4.1 | 0.3 | /
C=CC(=O)Nc1ccc(N(C)c2ccnc(Nc3ccc(N4CCN(C)CC4)cc3)n2)cc1 | -71.9 | 74.6* | 100.4* | 60.0* | 6.6 | 0.8 | 4.0%
O=[N+]([O-])c1ccc(N=Nc2ccc(O)cc2O)cc1 | / | -8.1 | / | / | / | / | /
CC(=O)Nc1cccc2c1O[C@@H](CN(C)C(=O)NC(C)C)[C@@H](C)CN(C)C2=O | / | / | / | / | / | 0.1 | /
Cc1ccc(S(=O)(=O)N2CCOCC2)c(C)c1NS(C)(=O)=O | / | ? | / | / | / | 0.4 | 0.2%
Cn1nc(C(C)(C)C)cc1C(=O)NNC(=O)c1cccc(Cl)c1 | 1.8 | 0.7 | -9.4 | 39.7* | -0.4 | 0.0 | /
O=C(Nc1cccc(Cl)c1)c1cc(S(=O)(=O)N2CCOCC2)cs1 | 6.5 | 50.5* | -9.4 | -1.8 | -5.8 | 0.4 | -11.9%

Screening data deposited in PubChem BioAssay by Broad Institute.
